One test addresses T1, wild type KDM4A (Homo sapiens, UniProt O75164).
T1 sequence (O75164 1-1064): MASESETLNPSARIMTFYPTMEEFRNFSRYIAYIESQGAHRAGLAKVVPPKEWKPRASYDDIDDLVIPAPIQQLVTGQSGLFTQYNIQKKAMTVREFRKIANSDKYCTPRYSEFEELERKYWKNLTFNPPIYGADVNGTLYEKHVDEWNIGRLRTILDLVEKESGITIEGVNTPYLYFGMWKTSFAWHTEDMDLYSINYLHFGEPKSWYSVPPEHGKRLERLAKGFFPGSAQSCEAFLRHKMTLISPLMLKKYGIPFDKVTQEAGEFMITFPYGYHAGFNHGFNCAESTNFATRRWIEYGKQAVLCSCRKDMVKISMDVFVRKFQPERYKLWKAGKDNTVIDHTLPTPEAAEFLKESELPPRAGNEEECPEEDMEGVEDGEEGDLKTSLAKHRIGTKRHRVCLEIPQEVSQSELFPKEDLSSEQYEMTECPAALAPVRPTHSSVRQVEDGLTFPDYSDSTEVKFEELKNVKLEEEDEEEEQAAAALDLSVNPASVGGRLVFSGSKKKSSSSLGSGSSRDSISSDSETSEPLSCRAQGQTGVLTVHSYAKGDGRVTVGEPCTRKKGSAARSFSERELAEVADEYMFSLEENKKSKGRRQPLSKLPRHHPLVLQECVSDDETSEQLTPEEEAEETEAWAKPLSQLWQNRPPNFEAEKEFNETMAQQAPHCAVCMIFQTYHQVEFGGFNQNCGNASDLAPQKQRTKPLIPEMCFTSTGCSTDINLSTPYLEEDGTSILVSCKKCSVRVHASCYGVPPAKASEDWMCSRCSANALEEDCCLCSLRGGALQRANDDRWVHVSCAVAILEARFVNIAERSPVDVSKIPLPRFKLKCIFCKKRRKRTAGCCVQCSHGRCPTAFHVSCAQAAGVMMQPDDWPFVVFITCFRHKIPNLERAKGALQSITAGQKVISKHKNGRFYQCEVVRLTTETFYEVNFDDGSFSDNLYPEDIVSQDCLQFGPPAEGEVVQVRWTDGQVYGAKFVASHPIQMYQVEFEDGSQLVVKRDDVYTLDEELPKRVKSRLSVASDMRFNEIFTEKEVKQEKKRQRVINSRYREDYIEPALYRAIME
The experiment in a line: MALDI demethylase assay, H3K9me3 substrate peptide, wild type enzyme. In kind it is biochemical.

Another test addresses T2, KDM4A S288A mutant (Homo sapiens, UniProt O75164, S288A).
T2 sequence (O75164 1-1064 S288A): T1 sequence (O75164 1-1064) with S288A
The experiment in a line: MALDI demethylase assay, H3K9me3 substrate peptide, S288A mutant. In kind it is biochemical. In outline:
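KDM4A mutant demethylation of H3K9me3 peptide, read by MALDI-MS and expressed as % inhibition of demethylase activity, with wild type and the four active-site mutants run under the same conditions. The 2KG cofactor was cut from the 1 mM of the initial activity assay to 50 μM, about 3–4-fold above the enzymes' 2KG KM. KM came from an FDH/NAD+-coupled NADH fluorescence assay.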

In the next test the target is 2KG-dependent enzymes. The note with it: broad-spectrum inhibitors of 2KG-dependent enzymes; cited from earlier work.
Where [1] appears, read: scaffold test under the optimized assay conditions (50 μM 2KG), Figure S7.
[2] abbreviates: 100 μM compound, 50 μM 2KG, MALDI-MS.

Structures are written as SMILES. Changes are numbered by the printed parent chain.

As for `O=C(O)c1ccc(O)c2ncccc12` [IOX1, 5-carboxy-8-hydroxyquinone], the “inhibition of demethylase activity” value at wild type KDM4A (setting [1]) and at KDM4A S288A mutant (setting [1]) was “inhibited” in each case. On 2KG-dependent enzymes, the IC50 entry is given as “micromolar range”.

As to `O=C(O)CNC(=O)C(=O)O` [compound 2, N-oxalylglycine], the “inhibition of demethylase activity” value on wild type KDM4A (setting [2]) is “significantly inhibited”; at wild type KDM4A (setting [1]), “inhibited”; against KDM4A S288A mutant (setting [2]), “significantly inhibited”; against KDM4A S288A mutant (setting [1]), “inhibited”. The IC50 result on 2KG-dependent enzymes was “micromolar range”.

Values taken from paper PMC6570502 (Chembiochem : a European journal of chemical biology, 2019).
